According to ChEMBL document CHEMBL1649468, “AAC(6')-Iaf, a novel aminoglycoside 6'-N-acetyltransferase from multidrug-resistant Pseudomonas aeruginosa clinical isolates” (2009):
≈ marks a conversion by molar mass, not a printed value.

What was measured:
Pseudomonas aeruginosa [1] = test: Antimicrobial activity against Pseudomonas aeruginosa isolate IMCJ799 by microdilution method; type: functional
Method in brief: (§1)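 Broth microdilution MIC following CLSI-recommended protocols, tested on multidrug-resistant clinical P. aeruginosa isolates against a panel of individual aminoglycosides. MIC reported in μg/ml.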

Pseudomonas aeruginosa [2] = test: Antimicrobial activity against multidrug resistant Pseudomonas aeruginosa isolate IMCJ2S1 by microdilution method; type: functional
Pseudomonas aeruginosa [3] = test: Antimicrobial activity against multidrug resistant Pseudomonas aeruginosa by microdilution method; type: functional
Escherichia coli [4] = test: Antimicrobial activity against Escherichia coli JM109 transformant harboring pSTV28 plasmid expressing aac(6')-Iaf (TTG-ATG) mutant gene by microdilution method; type: functional
Method in brief: (§2)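 Broth microdilution MICs followed CLSI protocols. The test strains were E. coli JM109 carrying the vector pSTV28 alone or pSTV28 bearing aac(6′)-Iaf (wild type or TTG→ATG start codon). Each strain was tested in Mueller-Hinton broth containing chloramphenicol (30 μg/ml) plus serial dilutions of individual aminoglycosides. MICs are reported in μg/ml.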

Pseudomonas aeruginosa [5] = test: Antimicrobial activity against Pseudomonas aeruginosa isolate IMCJ798 by microdilution method; type: functional; method in brief: as §1
Escherichia coli [6] = test: Antimicrobial activity against Escherichia coli JM109 transformant harboring pSTV28 plasmid by microdilution method
Escherichia coli [7] = test: Antimicrobial activity against Escherichia coli JM109 transformant harboring pSTV28 plasmid expressing aac(6')-Iaf wild type gene by microdilution method; type: functional; method in brief: as §2
Pseudomonas aeruginosa [8] = test: Antimicrobial activity against rifampin-resistant Pseudomonas aeruginosa ATCC 27853 by microdilution method; type: functional
Pseudomonas aeruginosa [9] = test: Antimicrobial activity against Pseudomonas aeruginosa isolate IMCJ799 by microdilution method in presence of beta-lactamase inhibitor Tazobactam; type: functional
Pseudomonas aeruginosa [10] = test: Antimicrobial activity against multidrug resistant Pseudomonas aeruginosa isolate IMCJ2S1 by microdilution method in presence of beta-lactamase inhibitor Tazobactam; type: functional
Pseudomonas aeruginosa [11] = test: Antimicrobial activity against Pseudomonas aeruginosa isolate IMCJ798 by microdilution method in presence of beta-lactamase inhibitor Tazobactam; type: functional
Pseudomonas aeruginosa [12] = test: Antimicrobial activity against rifampin-resistant Pseudomonas aeruginosa ATCC 27853 by microdilution method in presence of beta-lactamase inhibitor Tazobactam; type: functional

Compound | MIC (Pseudomonas aeruginosa [1]) [µg/mL] | MIC (Pseudomonas aeruginosa [2]) [µg/mL] | MIC (Pseudomonas aeruginosa [3]) [µg/mL] | MIC (Escherichia coli [4]) [µg/mL] | MIC (Pseudomonas aeruginosa [5]) [µg/mL] | MIC (Escherichia coli [6]) [µg/mL] | MIC (Escherichia coli [7]) [µg/mL] | MIC (Pseudomonas aeruginosa [8]) [µg/mL] | MIC (Pseudomonas aeruginosa [9]) [µg/mL] | MIC (Pseudomonas aeruginosa [10]) [µg/mL] | MIC (Pseudomonas aeruginosa [11]) [µg/mL] | MIC (Pseudomonas aeruginosa [12]) [µg/mL]
NCC[C@H](O)C(=O)N[C@@H]1C[C@H](N)[C@@H](O[C@H]2O[C@H](CN)[C@@H](O)[C@H](O)[C@H]2O)[C@H](O)[C@H]1O[C@H]1O[C@H](CO)[C@@H](O)[C@H](N)[C@H]1O [AMIKACIN] | 128 (≈ 219 µM) | 128 (≈ 219 µM) | ≥ 32 | 32 (≈ 54.6 µM) | 128 (≈ 219 µM) | 1 (≈ 1.71 µM) | 16 (≈ 27.3 µM) | 2 (≈ 3.42 µM) |  |  |  | 
NCC[C@H](O)C(=O)N[C@@H]1C[C@H](N)[C@@H](O[C@H]2O[C@H](CN)CC[C@H]2N)[C@H](O)[C@H]1O[C@H]1O[C@H](CO)[C@@H](O)[C@H](N)[C@H]1O [ARBEKACIN] | 16 (≈ 29 µM) | 2 (≈ 3.62 µM) |  | 4 (≈ 7.24 µM) | 8 (≈ 14.5 µM) | 2 (≈ 3.62 µM) | 4 (≈ 7.24 µM) | < 0.5 |  |  |  | 
C[C@H]1[C@H](NC(=O)/C(=N\OC(C)(C)C(=O)O)c2csc(N)n2)C(=O)N1S(=O)(=O)O [AZTREONAM] | 64 (≈ 147 µM) | 128 (≈ 294 µM) |  |  | 64 (≈ 147 µM) |  |  | 2 (≈ 4.59 µM) |  |  |  | 
CC(C)(O/N=C(\C(=O)N[C@@H]1C(=O)N2C(C(=O)[O-])=C(C[n+]3ccccc3)CS[C@H]12)c1csc(N)n1)C(=O)O [CEFTAZIDIME] | 512 (≈ 937 µM) | 512 (≈ 937 µM) |  |  | 512 (≈ 937 µM) |  |  | < 1 |  |  |  | 
NC[C@@H]1CC[C@@H](N)[C@@H](O[C@H]2[C@H](O)[C@@H](O[C@H]3O[C@H](CO)[C@@H](O)[C@H](N)[C@H]3O)[C@H](N)C[C@@H]2N)O1 [DIBEKACIN] | > 128 |  |  | 32 (≈ 70.9 µM) | > 128 | 1 (≈ 2.21 µM) | 16 (≈ 35.4 µM) |  |  |  |  | 
NC[C@@H]1O[C@H](O[C@H]2[C@@H](O)[C@H](O[C@@H]3[C@@H](O)[C@H](N)C[C@H](N)[C@H]3O[C@H]3O[C@H](CN)[C@@H](O)[C@H](O)[C@H]3N)O[C@@H]2CO)[C@H](N)[C@@H](O)[C@@H]1O [FRAMYCETIN] | 8 (≈ 13 µM) |  |  | 4 (≈ 6.51 µM) | 8 (≈ 13 µM) | 2 (≈ 3.25 µM) | 4 (≈ 6.51 µM) |  |  |  |  | 
C[C@@H](O)[C@H]1C(=O)N2C(C(=O)O)=C(SCCNC=N)C[C@H]12 [IMIPENEM ANHYDROUS] | 128 (≈ 428 µM) | 128 (≈ 428 µM) |  |  | 128 (≈ 428 µM) |  |  | 4 (≈ 13.4 µM) |  |  |  | 
CN[C@@H]1[C@@H](O)C(O[C@@H]2[C@@H](O)[C@H](OC3O[C@H](CN)[C@@H](O)[C@H](O)[C@H]3O)[C@@H](N)C[C@H]2NC(=O)[C@@H](O)CN)OC[C@]1(C)O (some centres undefined) [ISOPAMICIN] | > 128 |  |  | 16 (≈ 28.1 µM) | > 128 | 1 (≈ 1.76 µM) | 4 (≈ 7.02 µM) |  |  |  |  | 
NC[C@H]1O[C@H](O[C@H]2[C@H](O)[C@@H](O[C@H]3O[C@H](CO)[C@@H](O)[C@H](N)[C@H]3O)[C@H](N)C[C@@H]2N)[C@H](O)[C@@H](O)[C@@H]1O [KANAMYCIN] | > 128 |  |  | 128 (≈ 264 µM) | > 128 | 2 (≈ 4.13 µM) | 64 (≈ 132 µM) |  |  |  |  | 
C[C@@H](O)[C@H]1C(=O)N2C(C(=O)O)=C(S[C@@H]3CN[C@H](C(=O)N(C)C)C3)[C@H](C)[C@H]12 [MEROPENEM] | > 512 | 512 (≈ 1340 µM) | ≥ 16 |  | > 512 |  |  | 1 (≈ 2.61 µM) |  |  |  | 
CCN[C@@H]1C[C@H](N)[C@@H](O[C@H]2OC(CN)=CC[C@H]2N)[C@H](O)[C@H]1O[C@H]1OC[C@](C)(O)[C@H](NC)[C@H]1O [NETILMICIN] | > 128 |  |  | 8 (≈ 16.8 µM) | > 128 | 0.5 (≈ 1.05 µM) | 8 (≈ 16.8 µM) |  |  |  |  | 
CC1COc2c(N3CCN(C)CC3)c(F)cc3c(=O)c(C(=O)O)cn1c23 (centres undefined) [OFLOXACIN] | > 128 |  | ≥ 4 |  | > 128 |  |  | < 0.5 |  |  |  | 
CCN1CCN(C(=O)N[C@@H](C(=O)N[C@@H]2C(=O)N3[C@@H]2SC(C)(C)[C@@H]3C(=O)O)c2ccccc2)C(=O)C1=O [PIPERACILLIN] | 256 (≈ 495 µM) | 256 (≈ 495 µM) |  |  | 256 (≈ 495 µM) |  |  | < 4 |  |  |  | 
CN[C@@H]1[C@@H](O)[C@@H](O[C@@H]2[C@@H](O)[C@H](O[C@H]3OC(CN)=CC[C@H]3N)[C@@H](N)C[C@H]2N)OC[C@]1(C)O [SISOMICIN] | 32 (≈ 71.5 µM) |  |  | 2 (≈ 4.47 µM) | 32 (≈ 71.5 µM) | 0.5 (≈ 1.12 µM) | 1 (≈ 2.23 µM) |  |  |  |  | 
C[C@]1(Cn2ccnn2)[C@H](C(=O)O)N2C(=O)C[C@H]2S1(=O)=O [TAZOBACTAM] |  |  |  |  |  |  |  |  | 256 | 256 | 256 | 4
NC[C@H]1O[C@H](O[C@H]2[C@H](O)[C@@H](O[C@H]3O[C@H](CO)[C@@H](O)[C@H](N)[C@H]3O)[C@H](N)C[C@@H]2N)[C@H](N)C[C@@H]1O [TOBRAMYCIN] | 32 (≈ 68.4 µM) |  |  | 4 (≈ 8.56 µM) | 32 (≈ 68.4 µM) | 0.125 (≈ 0.267 µM) | 4 (≈ 8.56 µM) |  |  |  |  | 
GENTAMICIN | 2 | 16 |  | 1 | 4 |  | 1 | < 1 |  |  |  | 
POLYMYXIN B | 4 | 2 |  |  | 4 |  |  | 2 |  |  |  | 
